Assay results published in ChEMBL document CHEMBL1127575, “Synthesis of androst-5-en-7-ones and androsta-3,5-dien-7-ones and their related 7-deoxy analogs as conformational and catalytic probes for the active site of aromatase” (J Med Chem, 1994).
pIC50, pKi: −log10 of the molar value.

Legend:
Aromatase [1] = biological target: T1, Aromatase (Homo sapiens, UniProt P11511); assay: In vitro competitive inhibitory activity was measured on Cytochrome P450 19A1 of human placental microsomes
T1 sequence (P11511 whole entry): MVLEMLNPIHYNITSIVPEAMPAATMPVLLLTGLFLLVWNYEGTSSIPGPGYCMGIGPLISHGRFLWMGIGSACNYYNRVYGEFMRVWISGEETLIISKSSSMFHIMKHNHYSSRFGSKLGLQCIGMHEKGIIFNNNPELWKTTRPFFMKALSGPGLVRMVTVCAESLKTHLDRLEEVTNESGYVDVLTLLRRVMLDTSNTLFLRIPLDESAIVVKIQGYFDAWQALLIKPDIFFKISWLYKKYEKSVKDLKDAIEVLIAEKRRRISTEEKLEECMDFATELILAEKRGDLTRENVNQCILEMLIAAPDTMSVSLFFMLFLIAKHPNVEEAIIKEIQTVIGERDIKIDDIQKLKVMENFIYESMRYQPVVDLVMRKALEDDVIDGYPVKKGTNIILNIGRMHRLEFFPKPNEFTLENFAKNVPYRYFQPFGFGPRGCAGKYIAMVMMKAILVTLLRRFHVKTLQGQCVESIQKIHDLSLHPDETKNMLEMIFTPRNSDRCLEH

Aromatase [2] = biological target: T1, Aromatase; assay: The binding affinity was determined on Cytochrome P450 19A1 by analysis of Dixon plot
Aromatase [3] = biological target: T1, Aromatase; assay: Time dependent inactivation of Cytochrome P450 19A1 was obtained by Kitz-Wilson plot
Aromatase [4] = biological target: T1, Aromatase; assay: Time dependent inactivation of aromatase cytochrome P450 19A1 from Kitz-Wilson plot
Summary of the method: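 Human placental microsomes (105000g pellet, washed with 0.05 mM dithiothreitol, lyophilized) incubated with inhibitor plus NADPH in 67 mM phosphate buffer in air. Residual aromatase activity then measured in 5-min kinetic assay by 3H2O release from [1β-3H]androstenedione. Pseudo-first-order loss over first 12 min analysed by Kitz-Wilson method. Double-reciprocal plot of kobs versus inhibitor concentration gave kinact and Ki. Points are means of duplicates.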

Aromatase [5] = biological target: T1, Aromatase; assay: Binding affinity for aromatase cytochrome P45019A1 by analysis of Dixon plot

Row | Compound | pIC50 (Aromatase [1]) | pKi (Aromatase [2]) | pKi (Aromatase [3]) | kinact (Aromatase [3]) | pKi (Aromatase [4]) | kinact (Aromatase [4]) | pKi (Aromatase [5])
1 | C[C@]12CC[C@H]3[C@@H](CC=C4CCCC[C@@]43CO)[C@@H]1CCC2=O | 5.16 | 6.00 |  |  |  |  | 
2 | C[C@]12CCCCC1=CC[C@@H]1[C@@H]2CC[C@]2(C)C(=O)CC[C@@H]12 | 6.18 | 6.92 |  |  |  |  | 
3 | CC12CCC3C(C(=O)C=C4C=CCCC43C)C1CCC2=O (stereo unspecified) | 5.74 | 6.66 | 6.74 | 0.00198 s⁻¹ |  |  | 
4 | CC12CCCCC1=CC(=O)C1C2CCC2(C)C(O)CCC12 (stereo unspecified) | 4.38 | 5.26 |  |  |  |  | 
5 | CC12CCC3C(C(=O)C=C4C=CCCC43C=O)C1CCC2=O (stereo unspecified) | 4.96 | 5.74 |  |  | 5.54 | 0.00315 s⁻¹ | 
6 | CC12CCC3C(C(=O)C=C4C=CCCC43CO)C1CCC2=O (stereo unspecified) | 4.22 | 4.82 |  |  | 5.15 | 0.00147 s⁻¹ | 
7 | CC12CCC3C(C(=O)C=C4CCCCC43CO)C1CCC2=O (stereo unspecified) | 4.25 | 4.96 | 4.96 | 0.000967 s⁻¹ |  |  | 
8 | CC12CCC3C(CC=C4CCCCC43CO)C1CCC2O (stereo unspecified) | 4.21 |  |  |  |  |  | 5.01
9 | CC12CCC3C4CCC(=O)C=C4CCC3C1CCC2=O (stereo unspecified) | 5.92 |  |  |  |  |  | 6.85
10 | CC12CCC=CC1=CC(=O)C1C2CCC2(C)C1CC[C@@H]2O (stereo partly specified) | 4.38 | 5.28 |  |  |  |  | 
11 | CC12CCC3C(C(=O)C=C4CCCCC43CO)C1CCC2O (stereo unspecified) | 3.85 | 4.35 |  |  |  |  | 
12 | CC12CCCCC1=CCC1C2CCC2(C)C(O)CCC12 (stereo unspecified) | 4.52 | 5.52 |  |  |  |  | 
13 | CC12CCC3C(C(=O)C=C4CCCCC43C)C1CCC2=O (stereo unspecified) | 5.74 | 6.60 | 6.82 | 0.00115 s⁻¹ |  |  | 
14 | CC12CCC3C4CCCCC4=CC(=O)C3C1CCC2=O (stereo unspecified) | 4.55 | 5.62 | 5.59 | 0.00113 s⁻¹ |  |  | 
15 | CC12CCC=CC1=CCC1C2CCC2(C)C1CC[C@@H]2O (stereo partly specified) | 4.74 | 5.70 |  |  |  |  | 
16 | CC12CCC3C(CC=C4C=CCCC43C)C1CCC2=O (stereo unspecified) | 6.47 | 7.24 |  |  |  |  | 
17 | CC12CCC3C(C(=O)C=C4CCCCC43C=O)C1CCC2=O (stereo unspecified) | 4.22 | 4.89 | 4.70 | 0.00238 s⁻¹ |  |  | 
18 | CC12CCC3C(CC=C4CCCCC43C)C1C[C@@H](Br)C2=O (stereo partly specified) | 4.26 | 4.96 |  |  |  |  | 
19 | CC12CCC3C4CCC=CC4=CC(=O)C3C1CCC2=O (stereo unspecified) | 4.48 | 5.52 |  |  |  |  | 
20 | CC12CCC3C(CC=C4CCCCC43C=O)C1CCC2=O (stereo unspecified) | 5.05 |  |  |  |  |  | 5.85
21 | C[C@]12CCC(=O)C=C1CC[C@@H]1[C@@H]2CC[C@]2(C)C(=O)CC[C@@H]12 [ANDROSTENEDIONE] | 6.52 |  |  |  |  |  | 7.70
